Bounds are passed on as bounds.

In assay [1] the target is Mitogen-activated protein kinase 14 (Homo sapiens, UniProt Q16539). The assay is described as follows: Inhibition of human p38-alpha expressed in Escherichia coli.
Assay [2] has as its system THP-1. Briefly: Inhibition of LPS-induced TNFalpha production in human THP1 cells by ELISA. The format is functional, cell-based. Put shortly:
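THP-1 cells grown in RPMI 1640 with 10% FBS, 40000 cells/well. Compound or vehicle was added (1% DMSO final), then LPS at 1 μg/mL final. Cells were incubated overnight at 37 °C, 5% CO2. TNF in the supernatant was measured by sandwich ELISA: anti-human TNF capture, biotinylated polyclonal detection, streptavidin-peroxidase read-out.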
Background: An ELISA detects its analyte on a solid surface through an enzyme-linked reagent.

Chain of Mitogen-activated protein kinase 14 (Q16539 whole entry): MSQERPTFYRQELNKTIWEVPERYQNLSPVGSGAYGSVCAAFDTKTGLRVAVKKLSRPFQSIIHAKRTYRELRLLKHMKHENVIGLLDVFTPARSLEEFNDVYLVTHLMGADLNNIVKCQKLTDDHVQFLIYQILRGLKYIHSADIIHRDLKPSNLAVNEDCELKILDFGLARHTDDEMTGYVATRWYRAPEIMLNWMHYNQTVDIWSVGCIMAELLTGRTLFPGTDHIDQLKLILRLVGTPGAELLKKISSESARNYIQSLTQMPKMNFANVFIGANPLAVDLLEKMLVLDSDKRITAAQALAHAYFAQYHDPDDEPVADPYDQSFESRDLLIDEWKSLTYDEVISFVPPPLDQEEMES

As a reminder, the IC50 is the concentration that gives 50% inhibition. Higher therefore signals weaker potency. Consider `Cc1ccc(C(N)=O)cc1Nc1nc(N[C@H]2CCNC2)nc(N(C)CC(C)c2ccccc2)n1` (stereo partly specified), for which the figures for the IC50 in assay [1] and in assay [2] were 84 nM and 2600 nM, respectively. In turn, `Cc1ccc(C(=O)O)cc1Nc1nc(N(C)CC(C)(C)C)nc(N2CCCN(C)CC2)n1` came in with an IC50 in assay [1] above 1000 nM. In the case of `Cc1ccc(C(N)=O)cc1Nc1nc(NC[C@@H]2CC[C@H]3C[C@@H]2C3(C)C)nc(N2CCCN(C)CC2)n1`, half-maximal inhibition in assay [1] (IC50) required 1420 nM.

`Cc1ccc(C(=O)NCc2ccccc2)cc1Nc1nc(N[C@H]2CCNC2)nc(N(C)CC(C)(C)C)n1`: the IC50 was 64 nM in assay [1] and 85 nM in assay [2]. Taken in the same sequence, the figures for `CCNC(=O)c1ccc(C)c(Nc2nc(N[C@H]3CCNC3)nc(N(C)CC(C)(C)C)n2)c1` were 31 nM and 140 nM. As for `COC(=O)c1ccc(C)c(Nc2nc(N[C@H]3CCNC3)nc(N(C)CC(C)(C)C)n2)c1`, the IC50 in assay [1] was 346 nM; in assay [2], above 250 nM.

On to `Cc1ccc(C(N)=O)cc1Nc1nc(NCCc2ccc(F)cc2)nc(N[C@H]2CCNC2)n1`, for which the figures for the IC50 in assay [1] and in assay [2] were 227 nM and above 5000 nM, respectively. `CONC(=O)c1ccc(C)c(Nc2nc(N[C@H]3CCNC3)nc(N(C)CC(C)(C)C)n2)c1`: the IC50 came out at 8 nM in assay [1] and 16 nM in assay [2].

As for `Cc1ccc(C(N)=O)cc1Nc1nc(N)nc(NC[C@@H]2CC[C@H]3C[C@@H]2C3(C)C)n1`, inhibition in assay [1] was half-maximal at 5900 nM (IC50).

Regarding `CONC(=O)c1ccc(C)c(Nc2nc(N(C)CC(C)(C)C)nc(N3CCN(C)CC3)n2)c1`, the results for the half-inhibitory concentration (IC50) in assay [1] and in assay [2] were 57 nM and 158 nM, respectively. For `Cc1ccc(C(N)=O)cc1Nc1nc(N[C@H]2CCNC2)nc(N(C)CC(C)C)n1` the same measures were 28 nM and 325 nM. Taken in the same sequence, the figures for `Cc1ccc(C(=O)NC2CCCC2)cc1Nc1nc(N[C@H]2CCNC2)nc(N(C)CC(C)(C)C)n1` were 100 nM and 130 nM. As to `Cc1ccc(C(N)=O)cc1Nc1nc(N[C@H]2CCNC2)nc(N(C)CC(C)(C)C)n1`, the IC50 was found to be 24 nM in assay [1] and 167 nM in assay [2].

`Cc1ccc(C(=O)NC(C)C)cc1Nc1nc(N[C@H]2CCNC2)nc(N(C)CC(C)(C)C)n1`: the values for the IC50 in assay [1] and in assay [2] were 51 nM and 150 nM, respectively.

`Cc1ccc(C(N)=O)cc1Nc1nc(N[C@H]2CCNC2)nc(N(C)CC2CCCCC2)n1`: the IC50 in assay [1] stood at 250 nM; in assay [2] it was 1300 nM. With `CONC(=O)c1ccc(C)c(Nc2nc(N(C)CC(C)(C)C)nc(N3CCNCC3)n2)c1`, the IC50 in assay [1] amounted to 18 nM; in assay [2] it was 120 nM.

With `CONC(=O)c1ccc(C)c(Nc2nc(N(C)CC(C)(C)C)nc(N3CCCNCC3)n2)c1`, the IC50 came out at 52 nM in assay [1] and 131 nM in assay [2]. Consider `COCCNC(=O)c1ccc(C)c(Nc2nc(N[C@H]3CCNC3)nc(N(C)CC(C)(C)C)n2)c1`, for which the IC50 in assay [1] worked out at 264 nM; in assay [2], 680 nM. For `Cc1ccc(C(N)=O)cc1Nc1nc(NC[C@@H]2CC[C@H]3C[C@@H]2C3(C)C)nc(N[C@H]2CCNC2)n1` the same measures were 53 nM and 1100 nM. Taken in the same sequence, the figures for `Cc1ccc(C(N)=O)cc1Nc1nc(NC[C@@H]2CC[C@H]3C[C@@H]2C3(C)C)nc(N2CCCNCC2)n1` were 1360 nM and 1700 nM. Taken in the same sequence, the figures for `Cc1ccc(C(=O)NO)cc1Nc1nc(N[C@H]2CCNC2)nc(N(C)CC(C)(C)C)n1` were 16 nM and 150 nM. For `Cc1ccc(C(N)=O)cc1Nc1nc(NCC(C)C)nc(N[C@H]2CCNC2)n1`, the IC50 in assay [1] is 73 nM; in assay [2], above 5000 nM.

For the origin of these results see ChEMBL document CHEMBL1149254, “The discovery of orally active triaminotriazine aniline amides as inhibitors of p38 MAP kinase” (J Med Chem, 2004).
